Values after ≈ are worked out from the molar mass of the structure shown. One block for each molecule: values may come before it.
Columns and labels:
dengue virus type 2 = test: Antiviral activity against Dengue virus 2 Rega infected in African green monkey Vero cells assessed as reduction in viral yield after 4 days by qRT-PCR analysis; type: functional, organism-based
Procedure, shortened: (§1)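 Virus yield reduction in Vero cells (seeded 5×10^4/well). Next day infected with DENV (MOI 0.01) in assay medium (MEM, 2% FBS, 0.075% bicarbonate, 2 mM L-glutamine). After 1 h, input virus was removed and cells rinsed 3 times. Medium with 3- or 5-fold compound serial dilutions was then added. Incubation was 4 days (DENV-2, DENV-4) or 7 days (DENV-1, DENV-3). Supernatant viral RNA was measured by RT-qPCR, and EC50 obtained by logarithmic interpolation.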

Vero = test: (§2) Cytotoxicity against African green monkey Vero cells assessed as cell growth inhibition after 4 days by MTS/PMS method; type: cell-based; conditions: chlorocebus sabaeus, vero, 96 h
Procedure, shortened: (§3)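 Cytotoxicity run as in the yield assay, but without virus. Vero cells (5×10^4/well) were exposed to 3- or 5-fold serial dilutions in MEM with 2% FBS. Viability was read by the MTS/PMS colorimetric method. CC50 was derived by logarithmic interpolation.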

[1] = Solubility of the compound in DMSO solution at pH 7.4; type: physicochemical
Procedure, shortened: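 Solubility measured at pH 7.4, starting from a DMSO solution.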

[2] = Drug metabolism in human liver microsomes after 15 mins; type: ADME, microsome; conditions: for Drug metabolism: microsomes, 0.25 h; for metabolised at 0.25 h: liver microsomes, read-out: Drug metabolism
Procedure, shortened: (§4)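 Percentage of compound metabolized after 15 min incubation with human or rat liver microsomes.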

[3] = Drug metabolism in rat liver microsomes after 15 mins; type: ADME, microsome; conditions: for Drug metabolism: microsomes, 0.25 h; for metabolised at 0.25 h: liver microsomes, read-out: Drug metabolism; procedure, shortened: as §4
[4] = (§5) Apparent permeability across apical to basolateral side in MDR1 transfected pig LLC-PK1 cells in absence of P-gp inhibitor GF120918; type: ADME, cell-based, Sus scrofa; conditions: llc-pk1
Procedure, shortened: (§6)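 Permeability measured in MDR1-transfected LLC-PK1 cells without the P-gp inhibitor GF120918.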

[5] = Protein binding in human plasma; type: ADME, cell-free
[6] = Protein binding in rat plasma; type: ADME, cell-free
[7] = target: Voltage-gated inwardly rectifying potassium channel KCNH2 (Homo sapiens, UniProt Q12809); test: Inhibition of human ERG
Cytochrome P450 1A2 = target: T1, Cytochrome P450 1A2 (Homo sapiens, UniProt P05177); test: Inhibition of CYP1A2 (unknown origin); type: ADME
T1 sequence (P05177 whole entry): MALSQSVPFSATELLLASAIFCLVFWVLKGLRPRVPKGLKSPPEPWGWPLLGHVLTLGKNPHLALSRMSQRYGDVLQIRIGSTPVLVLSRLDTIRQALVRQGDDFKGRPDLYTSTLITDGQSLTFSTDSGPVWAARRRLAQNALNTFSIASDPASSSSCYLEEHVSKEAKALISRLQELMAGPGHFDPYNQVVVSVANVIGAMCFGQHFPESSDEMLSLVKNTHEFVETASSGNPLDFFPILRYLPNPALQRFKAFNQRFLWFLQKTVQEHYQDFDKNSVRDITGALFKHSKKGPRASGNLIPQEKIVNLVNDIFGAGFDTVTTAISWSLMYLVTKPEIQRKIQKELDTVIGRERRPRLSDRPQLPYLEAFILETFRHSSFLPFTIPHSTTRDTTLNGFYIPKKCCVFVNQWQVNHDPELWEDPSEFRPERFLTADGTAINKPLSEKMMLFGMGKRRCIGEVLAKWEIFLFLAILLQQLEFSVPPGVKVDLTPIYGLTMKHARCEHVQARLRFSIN

Cytochrome P450 2C19 = Cytochrome P450 2C19 (Homo sapiens, UniProt P33261); test: Inhibition of CYP2C19 (unknown origin); type: ADME
Cytochrome P450 2C9 = Cytochrome P450 2C9 (Homo sapiens, UniProt P11712); test: Inhibition of CYP2C9 (unknown origin); type: ADME
Cytochrome P450 2D6 = Cytochrome P450 2D6 (Homo sapiens, UniProt P10635); test: Inhibition of CYP2D6 (unknown origin); type: ADME
Cytochrome P450 3A4 = Cytochrome P450 3A4 (Homo sapiens, UniProt P08684); test: Inhibition of CYP3A4 (unknown origin); type: ADME
Salmonella typhimurium [8] = test: Mutagenicity in Salmonella typhimurium in presence of human liver S9 fraction by Ames test; type: toxicity, organism-based; conditions: salmonella enterica subsp. enterica serovar typhimurium
Salmonella typhimurium [9] = test: Mutagenicity in Salmonella typhimurium in absence of human liver S9 fraction by Ames test; type: toxicity, organism-based; conditions: salmonella enterica subsp. enterica serovar typhimurium
[10] = as §2; type: cell-based; conditions: chlorocebus sabaeus, Vero cells; procedure, shortened: as §3
dengue virus type 1 = test: Antiviral activity against Dengue virus 1 Djibouti D1/H/IMTSSA/98/606 infected in African green monkey Vero cells assessed as reduction in viral yield after 7 days by qRT-PCR analysis; type: functional, organism-based; conditions: Djibouti D1/H/IMTSSA/98/606, Vero, 168 h; procedure, shortened: as §1
dengue virus type 3 = test: Antiviral activity against Dengue virus 3 H87 infected in African green monkey Vero cells assessed as reduction in viral yield after 7 days by qRT-PCR analysis; type: functional, organism-based; conditions: 168 h; procedure, shortened: as §1
dengue virus type 4 = test: Antiviral activity against Dengue virus 4 DAKHD34460 infected in African green monkey Vero cells assessed as reduction in viral yield after 4 days by qRT-PCR analysis; type: functional, organism-based; conditions: 96 h; procedure, shortened: as §1
P-gp (MDR1) = test: as §5; type: ADME, cell-based, Sus scrofa; conditions: LLC-PK1; procedure, shortened: as §6
[11] = Clearance in rat at 2.5 mg/kg, iv; type: ADME, organism-based; conditions: in vivo
Procedure, shortened: (§7)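 Rat PK. Intravenous dose was 2.5 mg/kg in PEG400/water 7/3. Oral dose was 10 mg/kg in PEG400.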

[12] = Volume of distribution at steady state in rat at 2.5 mg/kg, iv; type: ADME, organism-based; conditions: in vivo, read-out: Vdss; procedure, shortened: as §7
[13] = Half life in rat at 2.5 mg/kg, iv; type: ADME, organism-based; conditions: in vivo; procedure, shortened: as §7
[14] = Cmax in rat at 10 mg/kg, po; type: ADME, organism-based; design: dose 10 mg/kg, route oral; conditions: in vivo; procedure, shortened: as §7
[15] = AUClast in rat at 10 mg/kg, po; type: ADME, organism-based; design: dose 10 mg/kg, route oral, time 0 - last; conditions: in vivo; procedure, shortened: as §7
[16] = Oral bioavailability in rat at 10 mg/kg; type: ADME, organism-based; conditions: in vivo; procedure, shortened: as §7

Cytochrome P450 2C9, sequence (P11712 whole entry): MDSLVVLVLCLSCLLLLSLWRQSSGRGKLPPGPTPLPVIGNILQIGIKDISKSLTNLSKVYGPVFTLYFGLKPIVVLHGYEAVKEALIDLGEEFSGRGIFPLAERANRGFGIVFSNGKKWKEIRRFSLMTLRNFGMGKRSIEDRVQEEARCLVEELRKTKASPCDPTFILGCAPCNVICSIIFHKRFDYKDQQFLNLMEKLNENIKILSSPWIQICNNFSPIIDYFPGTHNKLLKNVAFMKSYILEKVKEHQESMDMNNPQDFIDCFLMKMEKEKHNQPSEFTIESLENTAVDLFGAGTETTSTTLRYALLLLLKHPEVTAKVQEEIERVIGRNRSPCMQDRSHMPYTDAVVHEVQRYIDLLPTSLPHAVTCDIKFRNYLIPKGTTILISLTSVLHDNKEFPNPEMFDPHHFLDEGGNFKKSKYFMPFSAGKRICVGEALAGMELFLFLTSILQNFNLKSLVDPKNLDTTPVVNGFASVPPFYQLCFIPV
Cytochrome P450 2D6, sequence (P10635 whole entry): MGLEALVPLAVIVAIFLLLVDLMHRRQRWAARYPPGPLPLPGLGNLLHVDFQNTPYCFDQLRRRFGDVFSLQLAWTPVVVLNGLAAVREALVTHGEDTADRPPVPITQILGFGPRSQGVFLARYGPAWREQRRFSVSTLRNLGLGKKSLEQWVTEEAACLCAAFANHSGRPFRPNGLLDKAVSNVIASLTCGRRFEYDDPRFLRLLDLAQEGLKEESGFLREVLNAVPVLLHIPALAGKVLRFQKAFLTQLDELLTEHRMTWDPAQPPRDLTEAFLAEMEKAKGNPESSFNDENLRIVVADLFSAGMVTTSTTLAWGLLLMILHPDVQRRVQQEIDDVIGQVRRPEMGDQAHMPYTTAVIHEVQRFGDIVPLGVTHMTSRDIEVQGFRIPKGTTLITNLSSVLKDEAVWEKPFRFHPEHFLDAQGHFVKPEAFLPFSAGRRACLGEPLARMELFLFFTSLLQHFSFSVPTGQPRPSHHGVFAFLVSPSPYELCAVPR
Cytochrome P450 2C19, sequence (P33261 whole entry): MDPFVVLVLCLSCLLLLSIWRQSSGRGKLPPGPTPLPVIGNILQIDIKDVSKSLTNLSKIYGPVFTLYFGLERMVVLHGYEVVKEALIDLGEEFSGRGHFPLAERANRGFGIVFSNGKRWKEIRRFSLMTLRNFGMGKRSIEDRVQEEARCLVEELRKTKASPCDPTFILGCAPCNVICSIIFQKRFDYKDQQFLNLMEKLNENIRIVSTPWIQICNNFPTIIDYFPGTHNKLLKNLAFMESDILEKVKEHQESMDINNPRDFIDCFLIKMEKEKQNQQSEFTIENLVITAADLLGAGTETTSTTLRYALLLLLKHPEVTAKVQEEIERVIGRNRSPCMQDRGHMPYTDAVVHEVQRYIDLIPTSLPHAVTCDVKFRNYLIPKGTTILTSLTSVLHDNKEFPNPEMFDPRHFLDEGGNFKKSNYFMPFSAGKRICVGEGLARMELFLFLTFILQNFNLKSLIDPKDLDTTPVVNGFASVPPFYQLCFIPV
Cytochrome P450 3A4, sequence (P08684 whole entry): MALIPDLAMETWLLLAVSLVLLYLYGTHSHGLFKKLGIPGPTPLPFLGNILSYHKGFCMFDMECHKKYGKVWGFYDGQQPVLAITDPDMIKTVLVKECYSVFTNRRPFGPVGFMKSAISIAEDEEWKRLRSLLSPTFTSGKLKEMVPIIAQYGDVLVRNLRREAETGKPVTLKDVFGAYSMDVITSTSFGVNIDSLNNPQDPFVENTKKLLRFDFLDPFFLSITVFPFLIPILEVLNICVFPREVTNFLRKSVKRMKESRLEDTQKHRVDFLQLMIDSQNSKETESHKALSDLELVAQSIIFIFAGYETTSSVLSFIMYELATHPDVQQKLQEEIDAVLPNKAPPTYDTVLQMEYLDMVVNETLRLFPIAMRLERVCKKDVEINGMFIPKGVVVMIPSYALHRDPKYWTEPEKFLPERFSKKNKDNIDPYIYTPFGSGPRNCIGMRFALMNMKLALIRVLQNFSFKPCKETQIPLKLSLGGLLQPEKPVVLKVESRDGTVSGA
Voltage-gated inwardly rectifying potassium channel KCNH2, sequence (Q12809 whole entry): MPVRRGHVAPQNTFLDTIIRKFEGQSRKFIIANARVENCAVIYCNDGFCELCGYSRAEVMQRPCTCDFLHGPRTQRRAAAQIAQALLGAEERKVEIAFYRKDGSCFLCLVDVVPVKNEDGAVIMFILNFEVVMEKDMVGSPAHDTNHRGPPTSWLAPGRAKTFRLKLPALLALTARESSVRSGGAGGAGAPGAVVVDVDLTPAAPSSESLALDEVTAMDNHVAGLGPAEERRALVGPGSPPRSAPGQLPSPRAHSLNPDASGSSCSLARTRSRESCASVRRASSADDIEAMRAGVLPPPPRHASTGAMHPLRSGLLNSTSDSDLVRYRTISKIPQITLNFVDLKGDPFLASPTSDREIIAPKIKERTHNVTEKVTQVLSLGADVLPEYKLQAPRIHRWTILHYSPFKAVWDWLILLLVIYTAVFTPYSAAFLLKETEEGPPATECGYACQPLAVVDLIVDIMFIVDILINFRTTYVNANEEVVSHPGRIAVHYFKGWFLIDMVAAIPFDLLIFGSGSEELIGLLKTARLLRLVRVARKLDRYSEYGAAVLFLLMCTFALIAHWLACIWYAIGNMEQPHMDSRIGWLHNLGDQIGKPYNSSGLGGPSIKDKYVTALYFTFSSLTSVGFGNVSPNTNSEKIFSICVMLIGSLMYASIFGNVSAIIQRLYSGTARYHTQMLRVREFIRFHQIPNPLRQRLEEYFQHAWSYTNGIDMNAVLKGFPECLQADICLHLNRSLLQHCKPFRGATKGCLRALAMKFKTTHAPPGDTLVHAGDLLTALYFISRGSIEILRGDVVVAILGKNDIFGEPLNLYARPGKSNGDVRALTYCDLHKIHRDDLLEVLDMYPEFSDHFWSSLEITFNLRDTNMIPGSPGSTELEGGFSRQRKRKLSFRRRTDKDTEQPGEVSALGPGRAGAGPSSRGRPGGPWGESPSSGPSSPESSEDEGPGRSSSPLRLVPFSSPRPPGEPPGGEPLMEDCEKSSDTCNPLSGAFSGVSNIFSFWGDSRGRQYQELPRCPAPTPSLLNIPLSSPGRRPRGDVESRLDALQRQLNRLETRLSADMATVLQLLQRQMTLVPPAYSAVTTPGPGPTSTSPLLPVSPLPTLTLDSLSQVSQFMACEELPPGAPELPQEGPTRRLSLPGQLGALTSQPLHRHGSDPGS

EC50 (dengue virus type 2; vero): 0.059 µM | solubility [1]: 60 µM (≈ 25 µg/mL) | Drug metabolism [2]: 13% | Drug metabolism [3]: 37%
SMILES: COc1cc(NC(C(=O)c2c[nH]c3ccccc23)c2ccccc2)cc(OCCO)c1 (racemic)
CC50 (Vero): 47 µM

EC50 (dengue virus type 2; Dengue virus, Rega, Vero, 96 h): 0.013 µM | solubility ([1]; read-out: solubility): 27 µM (≈ 11.7 µg/mL) | metabolised at 0.25 h [2]: 7% | metabolised at 0.25 h [3]: 23%
SMILES: COc1cc(NC(C(=O)c2c[nH]c3ccccc23)c2ccc(F)cc2)cc(OCCO)c1 (configuration not stated)
CC50 at 96 h [10]: 46 µM

EC50 (dengue virus type 2; vero): 0.456 µM
SMILES: COc1cc(NC(C(=O)c2c[nH]c3ccccc23)c2ccccc2)cc(OCCO)c1 (single isomer, unassigned; (-))
CC50 (Vero): 77 µM

EC50 (dengue virus type 2; Dengue virus, Rega, Vero, 96 h): 0.025 µM
SMILES: COc1cccc(NC(C(=O)c2c[nH]c3ccccc23)c2ccc(F)cc2)c1 (configuration not stated)
CC50 at 96 h [10]: 14 µM

EC50 (dengue virus type 2; Dengue virus, Rega, Vero, 96 h): 0.085 µM | solubility ([1]; read-out: solubility): 30 µM (≈ 12.9 µg/mL) | metabolised at 0.25 h [2]: 8% | metabolised at 0.25 h [3]: 67%
SMILES: COc1cc(NC(C(=O)c2c[nH]c3ccccc23)c2ccccc2)cc(OCCCO)c1 (configuration not stated)
CC50 at 96 h [10]: 50 µM

More lines, now with the values behind:

SMILES: COc1cc(NC(C(=O)c2c[nH]c3ccccc23)c2ccccc2)cc(OC)c1 (racemic)
EC50 (dengue virus type 2; vero): 0.007 µM | CC50 (Vero): 16 µM | Papp [4]: 75 nm/s | PPB [5]: 99.8% | PPB [6]: 99.9% | Drug metabolism [2]: 11% | Drug metabolism [3]: 63% | IC50 [7]: > 50 µM | IC50 (Cytochrome P450 1A2): 2.4 µM | IC50 (Cytochrome P450 2C19): 4 µM | IC50 (Cytochrome P450 2C9): 4.8 µM | IC50 (Cytochrome P450 2D6): > 10 µM | IC50 (Cytochrome P450 3A4): > 10 µM | Activity (Salmonella typhimurium [8]): Non-Toxic | Activity (Salmonella typhimurium [9]): Non-Toxic

SMILES: COc1cc(NC(C(=O)c2c[nH]c3ccc(F)cc23)c2ccccc2)cc(OC)c1 (configuration not stated)
EC50 (dengue virus type 2; Dengue virus, Rega, Vero, 96 h): 0.007 µM | CC50 at 96 h [10]: 13 µM | EC50 (dengue virus type 1): 0.247 µM | EC50 (dengue virus type 3): 0.68 µM | EC50 (dengue virus type 4): 4.8 µM | Activity (Salmonella typhimurium [8]): Non-Toxic | Activity (Salmonella typhimurium [9]): Non-Toxic

SMILES: COc1cc(NC(C(=O)c2c[nH]c3ccccc23)c2cccnc2)cc(OC)c1 (configuration not stated)
EC50 (dengue virus type 2; Dengue virus, Rega, Vero, 96 h): 0.015 µM | CC50 at 96 h [10]: 69 µM | EC50 (dengue virus type 1): 0.173 µM | EC50 (dengue virus type 3): 0.31 µM | EC50 (dengue virus type 4): 2.5 µM

SMILES: COc1cc(NC(C(=O)c2c[nH]c3ccccc23)c2ccccc2)cc(OC)c1 (stereo in doubt; 12b)
EC50 (dengue virus type 2; vero): 0.348 µM | CC50 (Vero): 11 µM | solubility [1]: 9 µM (≈ 3.48 µg/mL) | Papp [4]: 74 nm/s | PPB [5]: 99.9% | PPB [6]: > 99.9% | Drug metabolism [2]: 16% | Drug metabolism [3]: 91% | IC50 (Cytochrome P450 1A2): 6.4 µM | IC50 (Cytochrome P450 2C19): 3 µM | IC50 (Cytochrome P450 2C9): 3 µM | IC50 (Cytochrome P450 2D6): > 10 µM | IC50 (Cytochrome P450 3A4): > 10 µM

SMILES: COc1cc(CO)cc(NC(C(=O)c2c[nH]c3ccccc23)c2ccccc2)c1 (configuration not stated)
EC50 (dengue virus type 2; Dengue virus, Rega, Vero, 96 h): 0.065 µM | CC50 at 96 h [10]: 71 µM | solubility ([1]; read-out: solubility): 50 µM (≈ 19.3 µg/mL) | metabolised at 0.25 h [2]: 18% | metabolised at 0.25 h [3]: 85%

SMILES: COc1cc(NC(C(=O)c2c[nH]c3ccccc23)c2ccccc2)cc(OC)c1 (single isomer, unassigned; (+))
EC50 (dengue virus type 2; vero): 0.001 µM | CC50 at 96 h [10]: 13 µM | EC50 (dengue virus type 1): 0.047 µM | EC50 (dengue virus type 3): 0.092 µM | EC50 (dengue virus type 4): 1.9 µM | solubility ([1]; read-out: solubility): 6 µM (≈ 2.32 µg/mL) | Papp A→B (P-gp (MDR1)): 76 nm/s | PPB [5]: 99.7% | fraction unbound ([6]; read-out: PPB (converted)): 0.002 | metabolised at 0.25 h [2]: 14% | Drug metabolism [3]: 37% | IC50 (Cytochrome P450 1A2): 1.4 µM | IC50 (Cytochrome P450 2C19): 2.3 µM | IC50 (Cytochrome P450 2C9): 3.2 µM | IC50 (Cytochrome P450 2D6): > 10 µM | IC50 (Cytochrome P450 3A4): > 10 µM | clearance [11]: 4.02 L/h/kg | Vd [12]: 26 L/kg | half-life [13]: 4.7 h | Cmax [14]: 0.088 µM | AUC(0-t) [15]: 422 nM·h | bioavailability [16]: 7%

SMILES: O=C(c1c[nH]c2ccccc12)C(Nc1cccc(OC(F)(F)F)c1)c1ccccc1 (configuration not stated)
EC50 (dengue virus type 2; Dengue virus, Rega, Vero, 96 h): 0.926 µM | CC50 at 96 h [10]: 5 µM

SMILES: O=C(c1c[nH]c2ccccc12)C(Nc1cccnc1)c1ccccc1 (configuration not stated)
EC50 (dengue virus type 2; Dengue virus, Rega, Vero, 96 h): 5 µM | CC50 at 96 h [10]: 54 µM

SMILES: COc1cccc(NC(C(=O)c2c[nH]c3c(F)cccc23)c2ccccc2)c1 (configuration not stated)
EC50 (dengue virus type 2; Dengue virus, Rega, Vero, 96 h): 0.057 µM | CC50 at 96 h [10]: 14 µM

Reference: ChEMBL document CHEMBL4196174, “Discovery of Indole Derivatives as Novel and Potent Dengue Virus Inhibitors” (J Med Chem, 2018)
